How the values were obtained:
MS2 coat protein [1] = test: apparent Kd, MS2 coat protein; higher = weaker binding; RNA-MaP array; tryptophan 2.4 mM where present
Procedure, shortened: (§1)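 The apparent Kd comes from binding curves fitted cluster by cluster, filtered, and summarised as a median. Those curves followed SNAP-549-labelled MS2 coat protein from 0.7 or 1.5 nM, doubling to 3 µM, on Illumina sequencing-chip clusters where stalled E. coli RNA polymerase had transcribed the designs, without and then with constant ligand. The buffer was 100 mM Tris-HCl pH 7.5, 80 mM KCl, 4 mM MgCl2, BSA, DTT, yeast tRNA and Tween-20, and green signal was normalised to red-channel RNA signal and control-cluster median Fmax.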

MS2 coat protein [2] = test: apparent Kd, MS2 coat protein; higher = weaker binding; RNA-MaP array; theophylline 2 mM where present
Procedure, shortened: as §1

[3] = designed as: ON switch for tryptophan, no ligand
[4] = ligand present: tryptophan, designed as: ON switch for tryptophan
[5] = designed as: OFF switch for tryptophan, no ligand
[6] = ligand present: tryptophan, designed as: OFF switch for tryptophan

For “AGCCACUCGAGUGAUCCUCACGAGUGGCUACGAGGACCGGUACGGCCGCCACUCGAAUUAACAUGAGGAUCACCCAUGUAAUCAU”, the “apparent Kd” value (MS2 coat protein [1]; [3]) was 31.5 nM and the “apparent Kd” value (MS2 coat protein [1]; [4]) was 111 nM.

With “AUAAAUAAUAAAUAAAAUAAAAUGGGUGAACGAGGACCGGUACGGCCGCCACUCGGACAUGAGGAUCACCCAUGUCCAUGUGAAA” the “apparent Kd” value (MS2 coat protein [1]; [5]) was 19.5 nM and the “apparent Kd” value (MS2 coat protein [1]; [6]) was 46.1 nM.

For “AUACAUGAGGAUCACCCAUGUGAUGGCCGGCGAGGACCGGUACGGCCGCCACUCGUGAUCCGUCCUGAAAGCAAAGCUCUCAACA”, the “apparent Kd” value (MS2 coat protein [1]; [3]) was 47.2 nM and the “apparent Kd” value (MS2 coat protein [1]; [4]) was 91.2 nM.

In the case of “GUCCUCAUGACGGCCGCCACUAAACAUGAGGAUCACCCAUGUAAUGAUCCAUUAAAUGAUAAUAGUAGGACCGGGUCAAAAUAAA”, the “apparent Kd” value (MS2 coat protein [1]; [3]) was 477 nM and the “apparent Kd” value (MS2 coat protein [1]; [4]) was 669 nM.

“UGCAUUAUACAUGGAUCACCCAUGUAGACACGAGGACCGGUACGGCCGCCACUCGGAAGAGGGAACAUGAGGAUCACCCAUGUGA” was tested, and the “apparent Kd” value (MS2 coat protein [1]; [3]) was 52.5 nM and the “apparent Kd” value (MS2 coat protein [1]; [4]) was 51.5 nM.

In the case of “UGUCAGCGAAAGUUGACAUGUCUUGCUGGUCGAGGACCGGUACGGCCGCCACUCGAUCUCUCGCACAUGAGGAUCACCCAUGUUG”, the “apparent Kd” value (MS2 coat protein [1]; [3]) was 12.6 nM and the “apparent Kd” value (MS2 coat protein [1]; [4]) was 13.4 nM.

“AGAUUCGACACGGCCGCCACUUUCAGUGGCUGGUCACAUGGUGCACAUGAGGAUCACCCAUGUGGAAGGACCGGGUGUUGAGUCU” was tested, and the “apparent Kd” value (MS2 coat protein [1]; [5]) was 28 nM and the “apparent Kd” value (MS2 coat protein [1]; [6]) was 91.9 nM.

With “AACUUCGCAUAGGAAAACUAUGUGAAGAAUCGAGGACCGGUACGGCCGCCACUCGUCCUCAACAUGAGGAUCACCCAUGUAAUAA” the “apparent Kd” value (MS2 coat protein [1]; [5]) was 18.9 nM and the “apparent Kd” value (MS2 coat protein [1]; [6]) was 34.8 nM.

With “UAUUAUCAGUCGGCCGCCACUGUCACAUGAGGAUCACCCAUGUAACUUGGGUUAUAUUUAAUAUACAGGACCGGGACAAAGGCUA” the “apparent Kd” value (MS2 coat protein [1]; [5]) was 58.6 nM and the “apparent Kd” value (MS2 coat protein [1]; [6]) was 115 nM.

With “GAACAGUCGGACAUGAGGAUCACCCAUGUGCGAGGACCGGUACGGCCGCCACUCGACAAGGGCGGUCCCGAAGCGAACAUACGCG” the “apparent Kd” value (MS2 coat protein [1]; [5]) was 23.8 nM and the “apparent Kd” value (MS2 coat protein [1]; [6]) was 14.7 nM.

For “GGUUACUCUACGGCCGCCACUGAACAUGAGGAUCACCCAUGUAAUGUUCAGUAGUCUUUAGACAACAGGACCGGGUAGUGUAACC”, the “apparent Kd” value (MS2 coat protein [1]; [3]) was 228 nM and the “apparent Kd” value (MS2 coat protein [1]; [4]) was 215 nM.

In the case of “UUAGUAACGACGGCCGCCACUGAAUUUGAACAUGAGGAUCACCCAUGUAGAGAUCCUAGAAUAAACAGGACCGGGUCUGAUAAUG”, the “apparent Kd” value (MS2 coat protein [1]; [5]) was 95.7 nM and the “apparent Kd” value (MS2 coat protein [1]; [6]) was 118 nM.

For “AACAUGAGGAUCACCCAUGUGUCCUCGAAACGAGGACCGGUACGGCCGCCACUCGACGUAUGUUGACGAAAAGUCAGCAUACGAA”, the “apparent Kd” value (MS2 coat protein [1]; [5]) was 281 nM and the “apparent Kd” value (MS2 coat protein [1]; [6]) was 885 nM.

In the case of “CGAGUAAGAACAAUCGAAUAACGGUUUUCGCGAGGACCGGUACGGCCGCCACUCGUGUGAUAUCACACAUGAGGAUCACCCAUGU”, the “apparent Kd” value (MS2 coat protein [1]; [3]) was 80.2 nM and the “apparent Kd” value (MS2 coat protein [1]; [4]) was 41.2 nM.

In the case of “CUACAUUUGUAGAAACCGGUCAACAAUAAUCGAGGACCGGUACGGCCGCCACUCGAUGUGUUAUACACAUGAGGAUCACCCAUGU”, the “apparent Kd” value (MS2 coat protein [1]; [3]) was 21.1 nM and the “apparent Kd” value (MS2 coat protein [1]; [4]) was 17.4 nM.

For “GCUGGACUUUCGGCCGCCACUGAGAGAGUCGUGUGAACAUGAGGAUCACCCAUGUAAUAUAUAUACAGGACCGGGAGGGUUGUGC”, the “apparent Kd” value (MS2 coat protein [1]; [5]) was 11.8 nM and the “apparent Kd” value (MS2 coat protein [1]; [6]) was 11.9 nM.

In the case of “AUAUAUACAUGAGGAUCACCCAUGUUAUUUCGAGGACCGGUACGGCCGCCACUCGAUAGAGUGGAAGUAACAUUUGUUAGAUGAU”, the “apparent Kd” value (MS2 coat protein [1]; [3]) was 15.7 nM and the “apparent Kd” value (MS2 coat protein [1]; [4]) was 15.4 nM.

For “CUCAUCCACGCGGCCGCCACUAUAUUGUGGUGUGAGUGUGACGUAUUACAUGAGGAUCACCCAUGUAGGACCGGGCGUGGAUGAG”, the “apparent Kd” value (MS2 coat protein [1]; [5]) was 34.6 nM and the “apparent Kd” value (MS2 coat protein [1]; [6]) was 308 nM.

With “AAACAUGAGGCGGCCGCCACUGUAUGAACAUGAGGAUCACCCAUGUAUGUACCCAUGUGUGUACACAGGACCGGGCCAUGUGGAU” the “apparent Kd” value (MS2 coat protein [1]; [5]) was 28.1 nM and the “apparent Kd” value (MS2 coat protein [1]; [6]) was 19.9 nM.

With “GGGAGGUAGGCGGCCGCCACUGAUUUUCAUAUAUAUAUAACAUGAGGAUCACCCAUGUAGAUAUGCAGGACCGGGCCUGUUUUUU” the “apparent Kd” value (MS2 coat protein [1]; [3]) was 23.9 nM and the “apparent Kd” value (MS2 coat protein [1]; [4]) was 19.3 nM.

In the case of “AACAUGAGGAUCACCCAUGUACAUUUCGAUCGAGGACCGGUACGGCCGCCACUCGAAAACAUGAGGAUCACCCAUGUUCAACAGG”, the “apparent Kd” value (MS2 coat protein [1]; [3]) was 296 nM and the “apparent Kd” value (MS2 coat protein [1]; [4]) was 184 nM.

For “AAUAAUAUCCUCAUGUGAGUCGUACCGUAACGAGGACCGGUACGGCCGCCACUCGAACAUGAGGAUCACCCAUGUAGGUACGACA”, the “apparent Kd” value (MS2 coat protein [1]; [3]) was 207 nM and the “apparent Kd” value (MS2 coat protein [1]; [4]) was 99.7 nM.

In the case of “UCUACAUGAGGAUCACCCAUGUGCCAUGAUACCAGACAUGAAAAUGUCCCUUGGCAGCAUGGGUAGCGCAUCCGAAAGGAUGCGU”, the “apparent Kd” value (MS2 coat protein [2]; designed as: ON switch for theophylline, no ligand) was 32.2 nM and the “apparent Kd” value (MS2 coat protein [2]; ligand present: theophylline, designed as: ON switch for theophylline) was 657 nM.

For “ACGACGGCUGCGGCCGCCACUGUACAUGAGGAUCACCCAUGUGUAGUAAUUGGGACCCUGUGUUACAGGACCGGGUAGUUGAUUA”, the “apparent Kd” value (MS2 coat protein [1]; [5]) was 34.6 nM and the “apparent Kd” value (MS2 coat protein [1]; [6]) was 69.9 nM.

“ACGAACGAUAGUGAUACCAGACGUACAUGAGGAUCACCCAUGUUAUACACAUGGUUUAUUGUCCCUUGGCAGCACGUUAAGUUCG” was tested, and the “apparent Kd” value (MS2 coat protein [2]; designed as: OFF switch for theophylline, no ligand) was 274 nM and the “apparent Kd” value (MS2 coat protein [2]; ligand present: theophylline, designed as: OFF switch for theophylline) was 295 nM.

From the EternaBench riboswitch data
